Key:
Histone deacetylase = experiment: Inhibition of HDAC in human HeLa nuclear extract using Boc-Lys (acetyl)-AMC as fluorogenic substrate after 30 mins by spectrophotometry; type: protein assay
Aminopeptidase N = target: T1, Aminopeptidase N (Sus scrofa, UniProt P15145); experiment: Inhibition of pig kidney microsomal APN using L-Leu-p-nitroanilide as substrate preincubated for 5 mins before substrate addition measured after 30 mins by spectrophotometry
T1 sequence (P15145 whole entry): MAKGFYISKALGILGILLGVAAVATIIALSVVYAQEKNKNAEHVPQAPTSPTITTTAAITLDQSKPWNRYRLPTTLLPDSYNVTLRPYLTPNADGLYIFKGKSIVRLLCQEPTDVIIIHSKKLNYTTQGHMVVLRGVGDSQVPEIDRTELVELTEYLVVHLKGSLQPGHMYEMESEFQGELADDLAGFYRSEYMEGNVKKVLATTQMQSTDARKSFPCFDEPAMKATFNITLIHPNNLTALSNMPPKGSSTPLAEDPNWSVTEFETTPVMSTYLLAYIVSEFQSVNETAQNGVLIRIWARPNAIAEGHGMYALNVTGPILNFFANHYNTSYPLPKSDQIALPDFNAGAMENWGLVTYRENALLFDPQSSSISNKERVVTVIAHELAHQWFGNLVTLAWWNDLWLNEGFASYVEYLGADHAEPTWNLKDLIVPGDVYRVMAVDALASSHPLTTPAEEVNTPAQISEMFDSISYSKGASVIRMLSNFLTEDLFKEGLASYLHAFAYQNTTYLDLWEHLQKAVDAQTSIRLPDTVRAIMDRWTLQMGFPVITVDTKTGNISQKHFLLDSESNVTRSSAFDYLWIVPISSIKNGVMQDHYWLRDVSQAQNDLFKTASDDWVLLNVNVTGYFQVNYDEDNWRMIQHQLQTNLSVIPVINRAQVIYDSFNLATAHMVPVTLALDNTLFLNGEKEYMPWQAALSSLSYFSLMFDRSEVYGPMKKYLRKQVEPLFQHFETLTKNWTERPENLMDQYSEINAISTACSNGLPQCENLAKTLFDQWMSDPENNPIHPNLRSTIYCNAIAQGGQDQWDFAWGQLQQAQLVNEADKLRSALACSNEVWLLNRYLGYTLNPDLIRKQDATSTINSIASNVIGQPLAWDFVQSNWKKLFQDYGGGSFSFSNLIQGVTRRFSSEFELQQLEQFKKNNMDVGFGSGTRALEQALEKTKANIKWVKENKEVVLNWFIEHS

[1] = target: T2, 72 kDa type IV collagenase (Homo sapiens, UniProt P08253); experiment: Inhibition of MMP2 (unknown origin) using succinylated gelatin as substrate preincubated for 10 mins before substrate addition measured after 30 mins by spectrophotometry
Procedure, shortened: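 Purified MMP-2 (gelatinase A) and inhibitor in 50 mmol/L sodium borate pH 8.5, preincubated 10 min at 37 °C. Succinylated gelatin then added for 30 min at 37 °C, followed by 0.03% TNBS for 20 min; OD read at 450 nm. IC₅₀ as mean with SD of three experiments.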

[2] = target: T2, 72 kDa type IV collagenase; experiment: Inhibition of MMP2 in human SKOV3 cell suspension using succinylated gelatin as substrate preincubated for 10 mins before substrate addition measured after 30 mins by spectrophotometry; design: species or system SK-OV-3
Procedure, shortened: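 Enzyme source was SKOV-3 cells suspended in PBS, 1 × 10⁵/well, incubated with inhibitor in 50 mmol/L sodium borate pH 8.5 for 10 min at 37 °C. Succinylated gelatin added for 30 min at 37 °C, then 0.03% TNBS for 20 min; absorbance at 450 nm. IC₅₀ as mean with SD of three experiments.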

A549 = experiment: Antiproliferative activity against human A549 cells after 48 hrs by MTT assay; type: functional, cell-based; conditions: A549, 48 h
Procedure, shortened: (§1)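 Cells kept in RPMI1640 with 10% FBS at 37 °C, 5% CO₂; seeded 10,000/well, grown 4 h, then exposed to graded compound concentrations for 48 h. 0.5% MTT added for 4 h, formazan dissolved in DMSO 15 min. IC₅₀ as mean with SD of triplicate experiments.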

SK-OV-3 = experiment: Antiproliferative activity against human SKOV3 cells after 48 hrs by MTT assay; type: functional, cell-based; conditions: SK-OV-3, 48 h; procedure, shortened: as §1
HL-60 = experiment: Antiproliferative activity against human HL60 cells after 48 hrs by MTT assay; type: functional, cell-based; conditions: HL-60, 48 h; procedure, shortened: as §1

T2 sequence (P08253 whole entry): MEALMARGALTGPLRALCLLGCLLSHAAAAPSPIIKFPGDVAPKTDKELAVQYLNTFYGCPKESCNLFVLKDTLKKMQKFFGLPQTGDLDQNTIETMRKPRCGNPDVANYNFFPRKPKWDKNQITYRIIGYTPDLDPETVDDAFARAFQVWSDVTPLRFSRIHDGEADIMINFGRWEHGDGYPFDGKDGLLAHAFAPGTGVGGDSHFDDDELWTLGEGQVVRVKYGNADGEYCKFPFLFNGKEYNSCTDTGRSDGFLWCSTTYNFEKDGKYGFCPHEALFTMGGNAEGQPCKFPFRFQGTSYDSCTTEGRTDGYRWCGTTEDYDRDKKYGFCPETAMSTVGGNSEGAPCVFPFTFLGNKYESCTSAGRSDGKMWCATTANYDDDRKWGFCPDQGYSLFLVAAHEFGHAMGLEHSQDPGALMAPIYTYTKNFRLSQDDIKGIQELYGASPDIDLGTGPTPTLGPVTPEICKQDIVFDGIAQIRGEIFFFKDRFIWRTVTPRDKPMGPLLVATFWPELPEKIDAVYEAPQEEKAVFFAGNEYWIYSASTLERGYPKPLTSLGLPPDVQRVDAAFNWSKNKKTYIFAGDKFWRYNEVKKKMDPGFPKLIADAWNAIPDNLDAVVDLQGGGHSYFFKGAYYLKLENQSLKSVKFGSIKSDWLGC

Compound | IC50 (Histone deacetylase) [µM] | IC50 (Aminopeptidase N) [µM] | IC50 [1] [µM] | IC50 [2] [µM] | IC50 (A549) [µM] | IC50 (SK-OV-3) [µM] | IC50 (HL-60) [µM]
C[C@H](N)C(=O)NCC(=O)N[C@H]1C[C@@H](C(=O)NO)N(S(=O)(=O)c2ccccc2)C1.Cl | > 100 | > 100 | 7.43 |  |  |  | 
CC(C)[C@H](N)C(=O)NCC(=O)N[C@H]1C[C@@H](C(=O)NO)N(S(=O)(=O)c2ccccc2)C1.Cl | > 100 | > 100 | 5.76 |  |  |  | 
CC(C)C[C@H](N)C(=O)NCC(=O)N[C@H]1C[C@@H](C(=O)NO)N(S(=O)(=O)c2ccccc2)C1.Cl | > 100 | 82.3 | 1.52 |  |  |  | 
CC[C@H](C)[C@H](N)C(=O)NCC(=O)N[C@H]1C[C@@H](C(=O)NO)N(S(=O)(=O)c2ccccc2)C1.Cl | > 100 | > 100 | 5.21 |  |  |  | 
Cl.N[C@@H](Cc1ccccc1)C(=O)NCC(=O)N[C@H]1C[C@@H](C(=O)NO)N(S(=O)(=O)c2ccccc2)C1 | > 100 | 94.5 | 2.07 |  |  |  | 
CSCC[C@H](N)C(=O)NCC(=O)N[C@H]1C[C@@H](C(=O)NO)N(S(=O)(=O)c2ccccc2)C1.Cl | > 100 | > 100 | 2.32 |  |  |  | 
Cc1ccc(S(=O)(=O)N2C[C@@H](NC(=O)CNC(=O)[C@H](C)N)C[C@H]2C(=O)NO)cc1.Cl | > 100 | > 100 | 4.36 |  |  |  | 
Cc1ccc(S(=O)(=O)N2C[C@@H](NC(=O)CNC(=O)[C@@H](N)C(C)C)C[C@H]2C(=O)NO)cc1.Cl | > 100 | 96.2 | 2.95 |  |  |  | 
Cc1ccc(S(=O)(=O)N2C[C@@H](NC(=O)CNC(=O)[C@@H](N)CC(C)C)C[C@H]2C(=O)NO)cc1.Cl | > 100 | 75.8 | 0.87 | 38.3 |  |  | 
CC[C@H](C)[C@H](N)C(=O)NCC(=O)N[C@H]1C[C@@H](C(=O)NO)N(S(=O)(=O)c2ccc(C)cc2)C1.Cl | > 100 | 92.6 | 2.05 |  |  |  | 
Cc1ccc(S(=O)(=O)N2C[C@@H](NC(=O)CNC(=O)[C@@H](N)Cc3ccccc3)C[C@H]2C(=O)NO)cc1.Cl | > 100 | 88 | 0.98 |  |  |  | 
CSCC[C@H](N)C(=O)NCC(=O)N[C@H]1C[C@@H](C(=O)NO)N(S(=O)(=O)c2ccc(C)cc2)C1.Cl | > 100 | > 100 | 1.03 |  |  |  | 
COc1ccc(S(=O)(=O)N2C[C@@H](NC(=O)CNC(=O)[C@H](C)N)C[C@H]2C(=O)NO)cc1.Cl | > 100 | > 100 | 4.19 |  |  |  | 
COc1ccc(S(=O)(=O)N2C[C@@H](NC(=O)CNC(=O)[C@@H](N)C(C)C)C[C@H]2C(=O)NO)cc1.Cl | > 100 | 90.8 | 2.71 |  |  |  | 
COc1ccc(S(=O)(=O)N2C[C@@H](NC(=O)CNC(=O)[C@@H](N)CC(C)C)C[C@H]2C(=O)NO)cc1.Cl | > 100 | 83.6 | 0.52 | 29.7 |  |  | 
CC[C@H](C)[C@H](N)C(=O)NCC(=O)N[C@H]1C[C@@H](C(=O)NO)N(S(=O)(=O)c2ccc(OC)cc2)C1.Cl | > 100 | 89.9 | 1.94 |  |  |  | 
COc1ccc(S(=O)(=O)N2C[C@@H](NC(=O)CNC(=O)[C@@H](N)Cc3ccccc3)C[C@H]2C(=O)NO)cc1.Cl | > 100 | 93.8 | 0.72 | 31.5 |  |  | 
COc1ccc(S(=O)(=O)N2C[C@@H](NC(=O)CNC(=O)[C@@H](N)CCSC)C[C@H]2C(=O)NO)cc1.Cl | > 100 | > 100 | 0.76 | 35.9 |  |  | 
C[C@H](N)C(=O)NCC(=O)N[C@H]1C[C@@H](C(=O)NO)N(S(=O)(=O)c2ccc(Cl)cc2)C1.Cl | > 100 | > 100 | 3.36 |  |  |  | 
CC(C)[C@H](N)C(=O)NCC(=O)N[C@H]1C[C@@H](C(=O)NO)N(S(=O)(=O)c2ccc(Cl)cc2)C1.Cl | > 100 | 79.6 | 1.81 |  |  |  | 
CC(C)C[C@H](N)C(=O)NCC(=O)N[C@H]1C[C@@H](C(=O)NO)N(S(=O)(=O)c2ccc(Cl)cc2)C1.Cl | > 100 | 72.3 | 0.27 | 18.4 | > 1000 | 196 | > 1000
CC[C@H](C)[C@H](N)C(=O)NCC(=O)N[C@H]1C[C@@H](C(=O)NO)N(S(=O)(=O)c2ccc(Cl)cc2)C1.Cl | > 100 | 86.4 | 1.28 |  |  |  | 
Cl.N[C@@H](Cc1ccccc1)C(=O)NCC(=O)N[C@H]1C[C@@H](C(=O)NO)N(S(=O)(=O)c2ccc(Cl)cc2)C1 | > 100 | 89.9 | 0.43 | 24.7 | > 1000 | 285 | > 1000
CSCC[C@H](N)C(=O)NCC(=O)N[C@H]1C[C@@H](C(=O)NO)N(S(=O)(=O)c2ccc(Cl)cc2)C1.Cl | > 100 | 95.3 | 0.46 | 26.2 | > 1000 | 322 | > 1000
COc1ccc(/C=C/C(=O)N2C[C@@H](NC(=O)c3cccnc3)C[C@H]2C(=O)NO)cc1OC | > 100 | > 100 | 0.95 | 43.7 | > 1000 | 697 | > 1000
CC(C)C[C@H](NC(=O)[C@@H](O)[C@H](N)Cc1ccccc1)C(=O)O [UBENIMEX] |  |  | > 100 |  |  |  | 

Reference: ChEMBL document CHEMBL3259559, “Design, synthesis and preliminary evaluation of α-sulfonyl γ-(glycinyl-amino)proline peptidomimetics as matrix metalloproteinase inhibitors” (Bioorg Med Chem, 2014)
